Experimental data published in ChEMBL document CHEMBL1154970, “Replacement of pyrazol-3-yl amine hinge binder with thiazol-2-yl amine: Discovery of potent and selective JAK2 inhibitors” (Bioorg Med Chem Lett, 2010).
pIC50: −log10 of the molar value.

Assays:
[1] = Intrinsic clearance in rat liver microsomes at 2 uM by LC-MS/MS; format: ADME, Microsome
Procedure, shortened: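 Rat liver microsomes incubated with compound at 2 μM initial concentration; time-dependent disappearance of parent measured by LC–MS/MS to give intrinsic clearance (μL/min/mg).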

[2] = Plasma concentration in nude mouse transplanted with recombinant TEL-JAK2 expressing BA/F3 cells at 10 mg/kg, po dosed on day 10 of transplantation measured after 2 hrs; format: ADME, organism-based, BaF3; parameters: dose 10 mg/kg, route oral
Procedure, shortened: (§1)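 Female nude mice implanted intravenously with Ba/F3 TEL-JAK2 cells on day 0, then dosed orally once at 10 mg/kg on day 10. Total plasma drug concentration measured at 2 or 6 h post-dose by LC-MS on a C18 column, water/MeCN with 0.1% formic acid; n = 3 per time point.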

[3] = Plasma concentration in nude mouse transplanted with recombinant TEL-JAK2 expressing BA/F3 cells at 10 mg/kg, po dosed on day 10 of transplantation measured after 6 hrs; format: ADME, organism-based, BaF3; parameters: dose 10 mg/kg, route oral; procedure, shortened: as §1
[4] = Clearance in Han Wistar rat at 3 mg/kg, iv; format: ADME, organism-based; parameters: dose 3 mg/kg, route intravenous; settings: in vivo
[5] = Volume of distribution at steady state in Han Wistar rat at 3 mg/kg, iv; format: ADME, organism-based; parameters: dose 3 mg/kg, route intravenous; settings: in vivo, read-out: Vdss
[6] = Half life in Han Wistar rat at 3 mg/kg, iv; format: ADME, organism-based; parameters: dose 3 mg/kg, route intravenous; settings: in vivo
[7] = Growth inhibition of mouse BA/F3 cells transfected with recombinant TEL-JAK3 kinase after 48 hrs by alamar blue assay; format: functional, cell-based, BaF3
Procedure, shortened: (§2)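 Proliferation of Ba/F3 cells transfected with TEL-JAK2 or TEL-JAK3 fusions; GI50 determined.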

[8] = target: Voltage-gated inwardly rectifying potassium channel KCNH2 (Homo sapiens, UniProt Q12809)
[9] = target: T1, Tyrosine-protein kinase JAK2 (Homo sapiens, UniProt O60674); assay: Inhibition of recombinant JAK2 kinase in presence of 5 mM ATP
[10] = Growth inhibition of mouse BA/F3 cells transfected with recombinant TEL-JAK2 kinase after 48 hrs by alamar blue assay; format: functional, cell-based; settings: BaF3, 48 h; procedure, shortened: as §2
[11] = test system: BaF3; assay: Selectivity ratio of GI50 for mouse BA/F3 cells transfected with recombinant TEL-JAK3 kinase to GI50 for mouse BA/F3 cells transfected with recombinant TEL-JAK2 kinase; format: functional, cell-based
Procedure, shortened: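 Fold selectivity calculated as the TEL-JAK3 Ba/F3 GI50 divided by the TEL-JAK2 Ba/F3 GI50.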

[12] = target: T1, Tyrosine-protein kinase JAK2; assay: Inhibition of recombinant JAK2 kinase in presence of 5 mM ATP
[13] = Solubility of the compound; format: physicochemical
[14] = target: T1, Tyrosine-protein kinase JAK2; assay: Inhibition of recombinant JAK2 kinase in presence of ATP
[15] = target: T1, Tyrosine-protein kinase JAK2; settings: BaF3; 10 mg/kg
[16] = Mus musculus, BaF3, 48 h, read-out: GI50

T1 sequence (O60674 whole entry): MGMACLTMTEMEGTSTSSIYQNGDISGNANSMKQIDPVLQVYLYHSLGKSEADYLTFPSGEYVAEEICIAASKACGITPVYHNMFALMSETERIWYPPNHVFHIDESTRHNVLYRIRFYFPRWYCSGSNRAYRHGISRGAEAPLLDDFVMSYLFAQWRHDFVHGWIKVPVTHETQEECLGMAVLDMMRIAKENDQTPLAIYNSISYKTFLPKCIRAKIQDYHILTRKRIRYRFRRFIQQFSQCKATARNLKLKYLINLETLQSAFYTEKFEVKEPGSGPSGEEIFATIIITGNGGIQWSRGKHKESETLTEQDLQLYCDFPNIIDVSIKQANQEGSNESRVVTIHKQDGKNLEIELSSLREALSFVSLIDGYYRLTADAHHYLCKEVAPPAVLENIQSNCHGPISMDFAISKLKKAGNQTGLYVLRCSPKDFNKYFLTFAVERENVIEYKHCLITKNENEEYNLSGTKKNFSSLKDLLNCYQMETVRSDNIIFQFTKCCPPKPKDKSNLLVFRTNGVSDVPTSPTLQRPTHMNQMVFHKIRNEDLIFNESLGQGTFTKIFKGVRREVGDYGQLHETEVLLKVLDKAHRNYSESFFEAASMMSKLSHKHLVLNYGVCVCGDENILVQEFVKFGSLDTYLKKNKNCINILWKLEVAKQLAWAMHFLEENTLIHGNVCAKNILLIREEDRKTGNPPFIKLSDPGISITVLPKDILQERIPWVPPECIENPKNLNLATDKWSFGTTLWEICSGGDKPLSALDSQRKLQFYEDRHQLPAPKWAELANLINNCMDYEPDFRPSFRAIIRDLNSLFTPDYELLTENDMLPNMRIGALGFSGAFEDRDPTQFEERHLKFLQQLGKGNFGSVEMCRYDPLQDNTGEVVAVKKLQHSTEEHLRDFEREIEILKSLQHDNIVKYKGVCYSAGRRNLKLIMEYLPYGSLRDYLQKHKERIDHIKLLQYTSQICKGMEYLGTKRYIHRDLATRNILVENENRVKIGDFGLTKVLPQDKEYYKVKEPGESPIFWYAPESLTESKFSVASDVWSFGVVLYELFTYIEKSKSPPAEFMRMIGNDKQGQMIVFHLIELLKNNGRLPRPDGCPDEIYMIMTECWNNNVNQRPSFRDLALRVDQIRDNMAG
Chain of Voltage-gated inwardly rectifying potassium channel KCNH2 (Q12809 whole entry): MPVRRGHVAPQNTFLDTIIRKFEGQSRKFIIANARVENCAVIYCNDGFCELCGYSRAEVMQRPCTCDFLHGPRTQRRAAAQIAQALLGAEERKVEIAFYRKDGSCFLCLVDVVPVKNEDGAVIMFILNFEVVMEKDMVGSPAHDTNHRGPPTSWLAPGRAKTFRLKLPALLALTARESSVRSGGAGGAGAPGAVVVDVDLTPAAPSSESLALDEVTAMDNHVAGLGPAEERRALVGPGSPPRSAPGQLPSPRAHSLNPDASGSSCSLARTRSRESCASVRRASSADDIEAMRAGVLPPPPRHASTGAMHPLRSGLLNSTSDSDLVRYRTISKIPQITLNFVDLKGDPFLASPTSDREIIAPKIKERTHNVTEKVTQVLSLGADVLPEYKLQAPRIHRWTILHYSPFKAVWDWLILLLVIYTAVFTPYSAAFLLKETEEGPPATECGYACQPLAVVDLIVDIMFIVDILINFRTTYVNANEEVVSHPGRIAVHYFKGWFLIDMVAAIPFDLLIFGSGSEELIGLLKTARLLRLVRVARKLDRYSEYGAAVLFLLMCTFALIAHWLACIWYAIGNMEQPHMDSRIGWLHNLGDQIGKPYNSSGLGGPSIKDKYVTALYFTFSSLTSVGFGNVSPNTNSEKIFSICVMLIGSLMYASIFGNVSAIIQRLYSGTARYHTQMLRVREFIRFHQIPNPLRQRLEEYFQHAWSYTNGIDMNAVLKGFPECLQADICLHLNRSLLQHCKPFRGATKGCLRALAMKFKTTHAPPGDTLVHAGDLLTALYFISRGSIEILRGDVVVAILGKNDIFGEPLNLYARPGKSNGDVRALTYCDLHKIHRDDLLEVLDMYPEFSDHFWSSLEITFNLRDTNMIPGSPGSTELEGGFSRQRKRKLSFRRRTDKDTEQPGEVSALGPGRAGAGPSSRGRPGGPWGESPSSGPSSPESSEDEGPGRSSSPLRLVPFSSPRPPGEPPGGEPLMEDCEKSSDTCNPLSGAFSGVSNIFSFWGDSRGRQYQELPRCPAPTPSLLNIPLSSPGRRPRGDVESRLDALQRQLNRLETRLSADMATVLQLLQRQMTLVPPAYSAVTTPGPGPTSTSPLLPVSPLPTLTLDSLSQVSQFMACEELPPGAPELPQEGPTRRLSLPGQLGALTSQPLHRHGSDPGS

| microsomal CLint at 2 µM [1] [µL/min/mg] | concentration at 2 h [2] [ng/mL] | concentration at 6 h [3] [ng/mL] | clearance [4] [mL/min/kg] | Vd [5] [L/kg] | half-life [6] [h] | pIC50 [12] | Compound | GI50 ([7]; Mus musculus, BaF3, 48 h) [nM] | pIC50 [8] | GI50 [10] [nM] | RatioGI50 [11] | also measured |
| --- | --- | --- | --- | --- | --- | --- | --- | --- | --- | --- | --- | --- |
| > 120 | 126 | 55 | 38 | 2.8 | 1.2 | – | Cc1cnc(Nc2cc(N3CCOCC3)nc(N[C@@H](C)c3ccc(F)cn3)n2)s1 | 1200 | 4.92 | – | – | – |
| 41 | – | – | – | – | – | – | C[C@H](Nc1nc(Nc2ncc(C#N)s2)cc(N2CCOCC2)n1)c1ncc(F)cn1 | 520 | – | 53 | 10 | RatioGI50 [9]: 0.079 |
| 52 | – | – | – | – | – | 7.31 | Cc1cnc(Nc2cncc(N[C@@H](C)c3ncc(F)cn3)n2)s1 | – | – | – | – | solubility [13]: > 1000 µM; pIC50 [14]: 8.40 |
| 84 | 715 | 146 | 32 | 2.3 | 1.3 | 8.52 | Cc1cnc(Nc2cc(N3CCOCC3)nc(N[C@@H](C)c3ncc(F)cn3)n2)s1 | – | < 4.49 | – | 237 | GI50 ([10]; read-out: GI50): 5 nM; inhibition [15]: > 80%; GI50 [7, 16]: 1100 nM |
| < 4 | – | – | 14 | 1.1 | 1.4 | – | Cc1cc(Nc2cncc(N[C@@H](C)c3ncc(F)cn3)n2)n[nH]1 | – | – | – | – | solubility [13]: > 1000 µM; pIC50 [14]: > 8.52 |
| 220 | – | – | 80 | 8.5 | 1.3 | > 8.52 | Cc1cnc(Nc2cc(N3CCN(C)CC3)nc(N[C@@H](C)c3ccc(F)cn3)n2)s1 | – | 4.89 | 5 | – | RatioGI50 ([11]; Mus musculus, BaF3): 129; GI50 [7]: 0.62 |
| > 100 | – | – | – | – | – | > 8.52 | COc1cc(Nc2ncc(C)s2)nc(N[C@@H](C)c2ncc(F)cn2)n1 | – | < 4.49 | – | 35 | GI50 ([10]; read-out: GI50): 42 nM; GI50 [7, 16]: 1500 nM |
| – | 219 | 95 | – | – | – | – | Cc1cnc(Nc2nc(N[C@@H](C)c3ncc(F)cn3)nc(N3CCOCC3)c2F)s1 | – | – | – | – | – |
| 31 | – | – | – | – | – | > 8.52 | C[C@H](Nc1nc(Nc2ncc(C#N)s2)cc(N2CCOCC2)n1)c1ccc(F)cn1 | 170 | – | 36 | – | – |
